In ChEMBL document CHEMBL4028811, “Discovery of 2-substituted 1H-benzo[d]immidazole-4-carboxamide derivatives as novel poly(ADP-ribose)polymerase-1 inhibitors with in vivo anti-tumor activity” (Eur J Med Chem, 2017):
pIC50: −log10 of the molar value. Each block holds one molecule with its values, some of them ahead of it.

Assays:
[1] = biological target: T1, Poly [ADP-ribose] polymerase 1 (Homo sapiens, UniProt P09874); assay: Inhibition of recombinant human PARP1 expressed in Escherichia coli BL21(DE3) using histone as substrate measured after 1 hr in presence of biotinylated NAD+ by ELISA
[2] = biological target: T1, Poly [ADP-ribose] polymerase 1; assay: Inhibition of recombinant human PARP1 expressed in Escherichia coli BL21(DE3) using sheared DNA as substrate measured after 1 hr in presence of NAD+
[3] = biological target: Poly [ADP-ribose] polymerase 2 (Homo sapiens, UniProt Q9UGN5); assay: Inhibition of recombinant human PARP2 expressed in Escherichia coli BL21(DE3) using histone as substrate measured after 1 hr in presence of biotinylated NAD+ by ELISA
Summary of the method: (§1)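 Human recombinant PARP2 (and PARP1) expressed and purified, inhibition measured by ELISA, with AZD2281 as positive control. IC50 from concentration–response fitting.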

[4] = species on record: Homo sapiens; assay: Selectivity ratio of IC50 for recombinant human PARP2 to IC50 for recombinant human PARP1; summary of the method: as §1
[5] = biological target: T1, Poly [ADP-ribose] polymerase 1; assay: Inhibition of PARP1 in human MX1 cells assessed as potentiation of temozolomide-induced cytotoxicity at 10 uM after 72 hrs by MTT assay relative to temozolomide alone; type: cell-based
Summary of the method: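 MX-1 cells seeded at 2000/well and exposed for 72 h to TMZ (0–0.5 mmol/L) with or without PARP inhibitor fixed at 10 μmol/L. Survival read by MTT. PF50 = IC50 of TMZ alone / IC50 of TMZ + inhibitor.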

[6] = test system: MX1; assay: Anti-tumor activity against human MX1 cells xenografted in BALB/c mouse assessed as tumor weight at 50 mg/kg, po administered once daily via gavage for 5 days measured after 11 days in presence of temozolomide (reference value: 4.09 +/- 0.64 g); type: functional
Summary of the method: (§2)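 Female athymic BALB/c nude mice, 8–10 weeks old, implanted s.c. with 1×10^6 MX-1 cells in 0.1 mL PBS. Day 6: grouped at 6/group, tumors 100–300 mm³. Oral gavage once daily. TMZ 50 mg/kg/day for 5 days; single-agent test compound 50 mg/kg/day for 10 days; combinations both orally for 5 days. Body weight and tumor volume measured twice weekly; euthanized day 11.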

[7] = test system: MX1; assay: Anti-tumor activity against human MX1 cells xenografted in BALB/c mouse assessed as tumor weight at 25 mg/kg, po administered once daily via gavage for 5 days measured after 11 days in presence of temozolomide (reference value: 4.09 +/- 0.64 g); type: functional; summary of the method: as §2
[8] = test system: MX1; assay: Anti-tumor activity against human MX1 cells xenografted in BALB/c mouse assessed as tumor weight at 50 mg/kg, po administered once daily via gavage for 10 days measured after 11 days (reference value: 4.09 +/- 0.64 g); type: functional; summary of the method: as §2
[9] = test system: MX1; assay: Anti-tumor activity against human MX1 cells xenografted in BALB/c mouse assessed as tumor growth inhibition at 25 mg/kg, po administered once daily via gavage for 5 days measured after 11 days in presence of temozolomide relative to control; type: functional; summary of the method: as §2
[10] = test system: MX1; assay: Anti-tumor activity against human MX1 cells xenografted in BALB/c mouse assessed as tumor growth inhibition at 50 mg/kg, po administered once daily via gavage for 5 days measured after 11 days in presence of temozolomide relative to control; type: functional; summary of the method: as §2
[11] = test system: MX1; assay: Anti-tumor activity against human MX1 cells xenografted in BALB/c mouse assessed as tumor growth inhibition at 50 mg/kg, po administered once daily via gavage for 10 days measured after 11 days relative to control; type: functional; summary of the method: as §2
[12] = test system: Mus musculus; assay: Toxicity in BALB/c mouse assessed as change in body weight at 50 mg/kg, po administered once daily via gavage for 10 days measured twice every week up to 11 days (reference value: 5.32 g); type: organism-based; details: in vivo; summary of the method: as §2
[13] = test system: Mus musculus; assay: Toxicity in BALB/c mouse assessed as change in body weight at 50 mg/kg, po administered once daily via gavage for 5 days in presence of temozolomide measured twice every week up to 11 days (reference value: 5.32 g); type: organism-based; details: in vivo; summary of the method: as §2
[14] = test system: Mus musculus; assay: Toxicity in BALB/c mouse assessed as change in body weight at 25 mg/kg, po administered once daily via gavage for 5 days in presence of temozolomide measured twice every week up to 11 days (reference value: 5.32 g); type: organism-based; details: in vivo; summary of the method: as §2
[15] = test system: MX1; assay: Anti-tumor activity against human MX1 cells xenografted in BALB/c mouse assessed as tumor growth inhibition at 25 mg/kg, po administered once daily via gavage for 5 days measured after 11 days in presence of temozolomide relative to temozolomide; type: functional; summary of the method: as §2
[16] = test system: MX1; assay: Anti-tumor activity against human MX1 cells xenografted in BALB/c mouse assessed as tumor growth inhibition at 50 mg/kg, po administered once daily via gavage for 5 days measured after 11 days in presence of temozolomide relative to temozolomide; type: functional; summary of the method: as §2
[17] = test system: MX1; assay: Anti-tumor activity against human MX1 cells xenografted in BALB/c mouse assessed as tumor weight at 50 mg/kg, po administered once daily via gavage for 5 days measured after 11 days (reference value: 4.09 +/- 0.64 g); type: functional; summary of the method: as §2
[18] = test system: MX1; assay: Anti-tumor activity against human MX1 cells xenografted in BALB/c mouse assessed as tumor growth inhibition at 50 mg/kg, po administered once daily via gavage for 5 days measured after 11 days relative to control; type: functional; summary of the method: as §2
[19] = test system: Mus musculus; assay: Toxicity in BALB/c mouse assessed as change in body weight at 50 mg/kg, po administered once daily via gavage for 5 days measured twice every week up to 11 days (reference value: 5.32 g); type: organism-based; details: in vivo; summary of the method: as §2
[20] = Mus musculus, MX1, po, read-out: TGI

Poly [ADP-ribose] polymerase 2, sequence (Q9UGN5 whole entry): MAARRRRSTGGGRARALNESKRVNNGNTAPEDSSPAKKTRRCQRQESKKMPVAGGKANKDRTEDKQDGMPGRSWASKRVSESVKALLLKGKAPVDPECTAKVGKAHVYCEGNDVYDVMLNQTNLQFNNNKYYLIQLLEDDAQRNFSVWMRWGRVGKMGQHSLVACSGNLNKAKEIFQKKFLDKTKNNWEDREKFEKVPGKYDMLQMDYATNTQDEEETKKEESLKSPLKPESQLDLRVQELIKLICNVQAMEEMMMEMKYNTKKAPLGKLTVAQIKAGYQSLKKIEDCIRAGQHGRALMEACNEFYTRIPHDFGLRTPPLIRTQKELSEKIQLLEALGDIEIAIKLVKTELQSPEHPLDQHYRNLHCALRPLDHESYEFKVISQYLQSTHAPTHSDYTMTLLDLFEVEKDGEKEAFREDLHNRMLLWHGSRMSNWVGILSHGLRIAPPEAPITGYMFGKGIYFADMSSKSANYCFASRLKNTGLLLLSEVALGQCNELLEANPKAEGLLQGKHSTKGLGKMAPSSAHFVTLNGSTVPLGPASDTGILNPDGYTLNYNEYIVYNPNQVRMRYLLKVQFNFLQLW
T1 sequence (P09874 whole entry): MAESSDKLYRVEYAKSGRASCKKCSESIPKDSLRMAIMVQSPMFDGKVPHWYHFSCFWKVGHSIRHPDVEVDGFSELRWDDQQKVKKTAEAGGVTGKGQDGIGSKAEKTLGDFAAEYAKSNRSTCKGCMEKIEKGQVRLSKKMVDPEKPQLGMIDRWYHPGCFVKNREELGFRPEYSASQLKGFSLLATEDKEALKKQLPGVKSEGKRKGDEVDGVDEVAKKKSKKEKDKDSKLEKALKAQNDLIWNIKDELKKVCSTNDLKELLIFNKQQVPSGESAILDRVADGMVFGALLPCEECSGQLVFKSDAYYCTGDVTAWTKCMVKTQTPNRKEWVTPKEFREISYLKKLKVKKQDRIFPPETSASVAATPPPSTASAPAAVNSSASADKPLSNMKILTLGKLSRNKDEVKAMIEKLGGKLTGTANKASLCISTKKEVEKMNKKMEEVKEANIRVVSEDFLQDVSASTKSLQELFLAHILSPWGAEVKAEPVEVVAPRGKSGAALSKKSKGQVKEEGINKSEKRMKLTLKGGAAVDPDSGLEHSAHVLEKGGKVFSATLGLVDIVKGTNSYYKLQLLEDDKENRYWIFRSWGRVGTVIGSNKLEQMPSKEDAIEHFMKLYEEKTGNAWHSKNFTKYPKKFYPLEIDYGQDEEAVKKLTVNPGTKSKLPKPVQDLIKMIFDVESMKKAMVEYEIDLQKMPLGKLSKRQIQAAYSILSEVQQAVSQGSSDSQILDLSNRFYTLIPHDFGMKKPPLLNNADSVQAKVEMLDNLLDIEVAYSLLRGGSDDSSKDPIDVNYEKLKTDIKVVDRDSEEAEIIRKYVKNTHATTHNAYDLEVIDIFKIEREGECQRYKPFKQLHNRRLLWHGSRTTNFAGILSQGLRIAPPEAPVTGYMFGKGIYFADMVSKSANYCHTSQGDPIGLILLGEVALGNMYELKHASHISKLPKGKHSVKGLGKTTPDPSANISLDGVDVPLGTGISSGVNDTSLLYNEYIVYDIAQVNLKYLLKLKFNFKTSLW

Structure (SMILES): NC(=O)c1cccc2[nH]c(C(=O)NC3CCN(C4CCNCC4)CC3)nc12
pIC50 [1]: 6.50

Structure (SMILES): NC(=O)c1cccc2[nH]c(C(=O)NC3CCCN(C4CCCCC4)C3)nc12 (stereo unspecified)
pIC50 [2]: 6.42

Structure (SMILES): NC(=O)c1cc(F)cc2[nH]c(C(=O)N3CCC(N)C3)nc12 (stereo unspecified)
pIC50 [1]: 7.92 | pIC50 [3]: 7.72 | Ratio IC50 [4]: < 10 | PF50 [5]: 1.07

Structure (SMILES): CC(C)(C)OC(=O)N1CCC(NC(=O)c2nc3c(C(N)=O)cccc3[nH]2)CC1
pIC50 [1]: 6.19

Structure (SMILES): NC(=O)c1cc(F)cc2[nH]c(C(=O)N3CCC(N)CC3)nc12
pIC50 [1]: 8.56 | pIC50 [3]: 7.62 | Ratio IC50 [4]: < 10 | PF50 [5]: 0.98

Structure (SMILES): NC(=O)c1cccc2[nH]c(C(=O)NC3CN4CCC3CC4)nc12 (stereo unspecified)
pIC50 [1]: < 7.00

Structure (SMILES): NC(=O)c1cccc2[nH]c(C(=O)NC3CCN(C4CCCCC4)CC3)nc12
pIC50 [1]: 6.51

Structure (SMILES): NC(=O)c1cccc2[nH]c(C(=O)NC3CCN(CC4CC4)CC3)nc12
pIC50 [1]: 6.97 | pIC50 [3]: 6.89 | Ratio IC50 [4]: < 10 | PF50 [5]: 3.53

Structure (SMILES): NC(=O)c1cccc2[nH]c(C(=O)NC3CCN(C(=O)C(F)(F)F)CC3)nc12
pIC50 [1]: 7.08

Structure (SMILES): NC(=O)c1cc(F)cc2[nH]c(C(=O)N3CCC(NC4CCCCC4)CC3)nc12
pIC50 [1]: 8.12 | pIC50 [3]: 7.47 | Ratio IC50 [4]: < 10 | PF50 [5]: 0.71

Structure (SMILES): CC(C)(C)CN1CCC(NC(=O)c2nc3c(C(N)=O)cc(F)cc3[nH]2)CC1
pIC50 [1]: 7.77 | Activity [6]: 0.5 g | Activity [7]: 1.47 g | pIC50 [3]: 7.13 | Ratio IC50 [4]: < 10 | PF50 [5]: 7.1 | Activity [8]: 3.73 g | T/C [9]: 36% | inhibition in vivo at 25 mg/kg [9, 20]: 64% | T/C [10]: 12% | inhibition in vivo at 50 mg/kg [10, 20]: 88% | T/C [11]: 91% | inhibition in vivo at 50 mg/kg [11, 20]: 9% | Activity [12]: 5 g | Activity [13]: -0.79 g | Activity [14]: 0.23 g | T/C [15]: 94% | inhibition in vivo at 25 mg/kg [15, 20]: 6% | T/C [16]: 32% | inhibition in vivo at 50 mg/kg [16, 20]: 68%

Structure (SMILES): NC(=O)c1cccc2[nH]c(C(=O)NC3CCN(CC(F)(F)F)CC3)nc12
pIC50 [1]: 7.47 | pIC50 [3]: 7.00 | Ratio IC50 [4]: < 10 | PF50 [5]: 0.93

Structure (SMILES): CC(C)(C)OC(=O)NC1CCN(C(=O)c2nc3c(C(N)=O)cc(F)cc3[nH]2)CC1
pIC50 [1]: 7.10

Structure (SMILES): Cn1nnc2c(C(N)=O)ncn2c1=O [TEMOZOLOMIDE]
Activity [17]: 1.57 g | T/C [18]: 38% | inhibition in vivo at 50 mg/kg [18, 20]: 62% | Activity [19]: 0.02 g

Structure (SMILES): CCC(CC)N1CCC(NC(=O)c2nc3c(C(N)=O)cc(F)cc3[nH]2)CC1
pIC50 [1]: 7.52

Structure (SMILES): CC(C)(C)OC(=O)N1CCCC(NC(=O)c2nc3c(C(N)=O)cccc3[nH]2)C1 (stereo unspecified)
pIC50 [2]: 5.94

More lines, main results first:

pIC50 [1]: < 7.00
Structure (SMILES): CC[C@@H]1CN(C(=O)c2nc3c(C(N)=O)cccc3[nH]2)CCN1C(=O)OC(C)(C)C

pIC50 [1]: 7.54
Structure (SMILES): NC(=O)c1cccc2[nH]c(C(=O)N3CCNC(=O)C3)nc12

pIC50 [1]: 7.38
Structure (SMILES): NC(=O)c1cccc2[nH]c(C(=O)N3CCNCC3)nc12

pIC50 [1]: 6.52
Structure (SMILES): CCC(CC)N1CCC(NC(=O)c2nc3c(C(N)=O)cccc3[nH]2)CC1

pIC50 [1]: 6.07
Structure (SMILES): CC(C)(C)OC(=O)NC1CCN(C(=O)c2nc3c(C(N)=O)cccc3[nH]2)C1 (stereo unspecified)

pIC50 [1]: 7.40
Structure (SMILES): CCN1CCC(NC(=O)c2nc3c(C(N)=O)cccc3[nH]2)CC1

pIC50 [1]: 7.08
Structure (SMILES): CCC(=O)NC1CCN(C(=O)c2nc3c(C(N)=O)cccc3[nH]2)C1 (stereo unspecified)

pIC50 [1]: 7.00 | Ratio IC50 [4]: < 10
Structure (SMILES): NC(=O)c1cccc2[nH]c(C(=O)NC3CCNCC3)nc12
PF50 [5]: 1.75

pIC50 [1]: 7.19
Structure (SMILES): CC(C)N1CCC(NC(=O)c2nc3c(C(N)=O)cccc3[nH]2)CC1

pIC50 [1]: 7.04
Structure (SMILES): CC(C)CN1CCC(NC(=O)c2nc3c(C(N)=O)cccc3[nH]2)CC1

pIC50 [1]: < 7.00
Structure (SMILES): CC[C@@H]1CN(C(=O)c2nc3c(C(N)=O)cccc3[nH]2)CCN1

pIC50 [1]: 7.54 | pIC50 [3]: 7.14 | Ratio IC50 [4]: < 10
Structure (SMILES): NC(=O)c1cccc2[nH]c(C(=O)N3CCC(N)CC3)nc12
PF50 [5]: 1.99

pIC50 [2]: 5.74
Structure (SMILES): CC(C)(C)OC(=O)N1CCC(NC(=O)c2nc3c(C(N)=O)cccc3[nH]2)C1 (stereo unspecified)
